Source: ChEMBL document CHEMBL4354837 (J Med Chem, 2020)
The source made the active and inactive calls. The calls are words filed in the database; no cut-off is given here. Square brackets hold non-standard residues; d marks the D form. Peptide text beside a SMILES is read from it. Dap = NC[C@H](N)C(=O)O

Key:
Melanocortin receptor 4 [1] = biological target: T1, Melanocortin receptor 4 (Homo sapiens, UniProt P32245); experiment: Inverse agonist activity at human melanocortin receptor 4 expressed in HEK293 cells assessed as inhibition of basal cAMP accumulation incubated for 2 hrs by cAMP Alpha-screen assay; type: functional, cell-based
T1 sequence (P32245 whole entry): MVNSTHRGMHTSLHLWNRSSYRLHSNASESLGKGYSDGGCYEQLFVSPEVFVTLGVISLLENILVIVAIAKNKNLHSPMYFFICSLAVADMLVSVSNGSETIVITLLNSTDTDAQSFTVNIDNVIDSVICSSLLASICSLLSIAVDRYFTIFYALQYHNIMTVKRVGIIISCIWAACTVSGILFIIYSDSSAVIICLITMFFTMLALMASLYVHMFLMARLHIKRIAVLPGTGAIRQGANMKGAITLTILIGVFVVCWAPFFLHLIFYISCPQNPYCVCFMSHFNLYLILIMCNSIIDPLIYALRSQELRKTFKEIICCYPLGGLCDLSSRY
How it was run: (§1)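 AlphaScreen cAMP assay in stably transfected HEK293 cells, with 10,000 cells/well in IBMX-containing HBSS/HEPES buffer pH 7.4. Peptide alone, up to 100 μM, 2 h at room temperature in the dark, then 2 h lysis/detection. Inverse agonism taken as percent decrease of cAMP from basal, relative to maximal NDP-MSH signal, at 100 μM. Duplicates, three independent experiments.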

Melanocortin receptor 4 [2] = biological target: T1, Melanocortin receptor 4; experiment: Antagonist activity at human melanocortin receptor 4 expressed in HEK293 cells assessed as inhibition of NDP-MSH-induced cAMP accumulation incubated for 2 hrs by cAMP Alpha-screen assay based Schild analysis; type: functional, cell-based; conditions: read-out: pA2 (converted)
Melanocortin receptor 4 [3] = biological target: T1, Melanocortin receptor 4; experiment: Ratio of IC50 for MDE6-82-1c to IC50 for test compound for displacement of [125I]-NDP-MSH from human melanocortin receptor 4 […] incubated for 1 hr by automatic gamma counting method; type: cell membranes
Melanocortin receptor 3 [4] = biological target: T2, Melanocortin receptor 3 (Mus musculus, UniProt P33033); experiment: Antagonist activity at mouse melanocortin receptor 3 expressed in HEK293 cells assessed as inhibition of NDP-MSH-induced cAMP accumulation incubated for 2 hrs by cAMP Alpha-screen assay based Schild analysis; type: functional, cell-based; conditions: read-out: pA2 (converted)
T2 sequence (P33033 whole entry): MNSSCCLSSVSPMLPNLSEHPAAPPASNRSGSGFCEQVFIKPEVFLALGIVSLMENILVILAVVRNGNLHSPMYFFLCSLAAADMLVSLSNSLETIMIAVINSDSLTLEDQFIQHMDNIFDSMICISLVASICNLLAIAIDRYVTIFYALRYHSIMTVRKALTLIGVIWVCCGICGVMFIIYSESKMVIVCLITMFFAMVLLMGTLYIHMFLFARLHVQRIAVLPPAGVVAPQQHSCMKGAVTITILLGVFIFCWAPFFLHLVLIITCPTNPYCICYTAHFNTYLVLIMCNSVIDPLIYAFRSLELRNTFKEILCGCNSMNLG
How it was run: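 NDP-MSH (10−6 to 10−12) plus antagonist at 10,000, 5,000, 1,000 and 500 nM, 2 h dark at room temperature. AlphaScreen cAMP read after lysis/bead step 2 h. Schild pA2; duplicates, at least three independent experiments.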

[5] = biological target: Melanocortin receptor 3 (Mus musculus) (UniProt P33033); experiment: Agonist activity at mouse melanocortin receptor 3 expressed in HEK293 cells assessed as stimulation of cAMP accumulation at 100 uM incubated for 2 hrs by cAMP Alpha-screen assay relative to control; type: functional, cell-based
Sequence of Melanocortin receptor 3 (Mus musculus) (P33033 whole entry): as above

[6] = biological target: Melanocyte-stimulating hormone receptor (Mus musculus) (UniProt Q01727); experiment: Ratio of IC50 for MDE6-82-1c to IC50 for test compound for displacement of [125I]-NDP-MSH from mouse melanocortin receptor 1 […] incubated for 1 hr by automatic gamma counting method
Sequence of Melanocyte-stimulating hormone receptor (Mus musculus) (Q01727 whole entry, looked up): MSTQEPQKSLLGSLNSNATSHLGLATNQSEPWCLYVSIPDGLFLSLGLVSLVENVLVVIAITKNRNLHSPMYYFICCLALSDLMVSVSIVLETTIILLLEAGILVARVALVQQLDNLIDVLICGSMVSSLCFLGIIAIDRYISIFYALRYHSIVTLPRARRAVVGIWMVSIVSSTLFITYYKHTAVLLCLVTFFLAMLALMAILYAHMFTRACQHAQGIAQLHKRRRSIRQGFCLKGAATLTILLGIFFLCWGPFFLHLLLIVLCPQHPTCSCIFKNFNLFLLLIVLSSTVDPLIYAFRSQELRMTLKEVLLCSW

[7] = biological target: Melanocortin receptor 3 (Mus musculus) (UniProt P33033); experiment: Ratio of IC50 for MDE6-82-1c to IC50 for test compound for displacement of [125I]-NDP-MSH from mouse melanocortin receptor 3 expressed in HEK293 cell mebranes incubated for 1 hr by automatic gamma counting method
How it was run: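 Whole stably transfected HEK293 cells (>90% confluent) incubated 1 h at 37°C, 5% CO2, in DMEM with 0.1% BSA. […] Cells washed, lysed with NaOH/Triton X-100, and counted by gamma counter. Specific binding normalized to nonradioactive NDP-MSH. IC50 from duplicates in two experiments (mean ± SD). Fold difference taken against the Dap-containing parent control.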

[8] = biological target: Melanocortin receptor 4 (Mus musculus) (UniProt P56450); experiment: Agonist activity at mouse melanocortin receptor 4 expressed in HEK293 cells assessed as stimulation of cAMP accumulation at 100 uM incubated for 2 hrs by cAMP Alpha-screen assay relative to control; type: functional, cell-based
Sequence of Melanocortin receptor 4 (Mus musculus) (P56450 whole entry): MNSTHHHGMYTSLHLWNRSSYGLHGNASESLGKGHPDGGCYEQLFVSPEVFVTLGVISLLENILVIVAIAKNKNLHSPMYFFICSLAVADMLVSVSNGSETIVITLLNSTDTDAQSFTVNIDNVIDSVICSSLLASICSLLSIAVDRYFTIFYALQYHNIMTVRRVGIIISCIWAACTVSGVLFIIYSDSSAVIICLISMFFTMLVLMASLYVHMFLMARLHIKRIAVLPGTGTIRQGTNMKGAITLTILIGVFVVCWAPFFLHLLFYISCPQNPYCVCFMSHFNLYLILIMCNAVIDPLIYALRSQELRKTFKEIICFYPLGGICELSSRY

[9] = biological target: Melanocortin receptor 4 (Mus musculus) (UniProt P56450); experiment: Ratio of IC50 for MDE6-82-1c to IC50 for test compound for displacement of [125I]-NDP-MSH from mouse melanocortin receptor 4 […] incubated for 1 hr by automatic gamma counting method
Melanocortin receptor 4 [10] = biological target: T3, Melanocortin receptor 4 (Mus musculus, UniProt P56450); experiment: Antagonist activity at mouse melanocortin receptor 4 expressed in HEK293 cells assessed as inhibition of NDP-MSH-induced cAMP accumulation incubated for 2 hrs by cAMP Alpha-screen assay based Schild analysis; type: functional, cell-based; conditions: read-out: pA2 (converted)
T3 sequence (P56450 whole entry): as above

Melanocortin receptor 5 [11] = biological target: T4, Melanocortin receptor 5 (Mus musculus, UniProt P41149); experiment: Agonist activity at mouse melanocortin receptor 5 expressed in HEK293 cells assessed as stimulation of cAMP accumulation incubated for 2 hrs by cAMP Alpha-screen assay; type: functional, cell-based
T4 sequence (P41149 whole entry): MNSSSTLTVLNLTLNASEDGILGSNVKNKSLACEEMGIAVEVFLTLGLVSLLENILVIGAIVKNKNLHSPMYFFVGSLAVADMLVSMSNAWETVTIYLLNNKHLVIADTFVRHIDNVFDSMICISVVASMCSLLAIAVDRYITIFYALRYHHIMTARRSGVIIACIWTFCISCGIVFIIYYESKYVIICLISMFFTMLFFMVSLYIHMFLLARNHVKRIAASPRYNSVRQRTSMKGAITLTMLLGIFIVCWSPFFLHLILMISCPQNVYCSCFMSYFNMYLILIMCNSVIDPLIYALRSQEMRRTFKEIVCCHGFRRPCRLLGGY

Melanocortin receptor 5 [12] = biological target: T4, Melanocortin receptor 5; experiment: Displacement of [125I]-NDP-MSH from mouse melanocortin receptor 5 expressed in HEK293 cell mebranes incubated for 1 hr by automatic gamma counting method; type: cell-based
Melanocortin receptor 4 [13] = biological target: T3, Melanocortin receptor 4; experiment: Agonist activity at mouse melanocortin receptor 4 expressed in HEK293 cells assessed as stimulation of cAMP accumulation incubated for 2 hrs by cAMP Alpha-screen assay; type: functional, cell-based
Melanocortin receptor 3 [14] = biological target: T2, Melanocortin receptor 3; experiment: Agonist activity at mouse melanocortin receptor 3 expressed in HEK293 cells assessed as stimulation of cAMP accumulation incubated for 2 hrs by cAMP Alpha-screen assay; type: functional, cell-based
[15] = biological target: Melanocyte-stimulating hormone receptor (Mus musculus) (UniProt Q01727); experiment: Agonist activity at mouse melanocortin receptor 1 expressed in HEK293 cells assessed as stimulation of cAMP accumulation at 100 uM incubated for 2 hrs by cAMP Alpha-screen assay relative to control; type: functional, cell-based
[16] = biological target: Melanocortin receptor 5 (Mus musculus) (UniProt P41149); experiment: Ratio of IC50 for MDE6-82-1c to IC50 for test compound for displacement of [125I]-NDP-MSH from mouse melanocortin receptor 5 […] incubated for 1 hr by automatic gamma counting method
Sequence of Melanocortin receptor 5 (Mus musculus) (P41149 whole entry): as above

[17] = biological target: Melanocortin receptor 4 (Mus musculus) (UniProt P56450); experiment: Ratio of IC50 for MDE6-82-3c to IC50 for test compound for displacement of [125I]-NDP-MSH from mouse melanocortin receptor 4 expressed in HEK293 cell mebranes incubated for 1 hr by automatic gamma counting method
How it was run: (§2)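 Cells washed, lysed 10 min with 0.1 M NaOH/1% Triton X-100, then gamma-counted. Specific binding defined with unlabelled NDP-MSH and normalized to it. Duplicate wells, two experiments. IC50 by non-linear fit. Fold difference taken relative to the Asn-parent macrocycle control.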

[18] = biological target: Melanocortin receptor 3 (Mus musculus) (UniProt P33033); experiment: Ratio of IC50 for MDE6-82-3c to IC50 for test compound for displacement of [125I]-NDP-MSH from mouse melanocortin receptor 3 expressed in HEK293 cell mebranes incubated for 1 hr by automatic gamma counting method; how it was run: as §2
[19] = biological target: Melanocortin receptor 5 (Mus musculus) (UniProt P41149); experiment: Ratio of IC50 for MDE6-82-3c to IC50 for test compound for displacement of [125I]-NDP-MSH from mouse melanocortin receptor 5 expressed in HEK293 cell mebranes incubated for 1 hr by automatic gamma counting method; how it was run: as §2
Melanocortin receptor 4 [20] = biological target: T1, Melanocortin receptor 4; experiment: Ratio of IC50 for MDE6-82-3c to IC50 for test compound for displacement of [125I]-NDP-MSH from human melanocortin receptor 4 expressed in HEK293 cell membranes incubated for 1 hr by automatic gamma counting method; how it was run: as §2
[21] = biological target: Melanocyte-stimulating hormone receptor (Mus musculus) (UniProt Q01727); experiment: Ratio of IC50 for MDE6-82-3c to IC50 for test compound for displacement of [125I]-NDP-MSH from mouse melanocortin receptor 1 expressed in HEK293 cell mebranes incubated for 1 hr by automatic gamma counting method; how it was run: as §2
[22] = biological target: T5, Melanocyte-stimulating hormone receptor (Mus musculus, UniProt Q01727); experiment: Agonist activity at mouse melanocortin receptor 1 expressed in HEK293 cells assessed as stimulation of cAMP accumulation incubated for 2 hrs by cAMP Alpha-screen assay; type: functional, cell-based
T5 sequence (Q01727 whole entry): as the sequence (Q01727 whole entry, looked up) above

[23] = biological target: T5, Melanocyte-stimulating hormone receptor; experiment: Displacement of [125I]-NDP-MSH from mouse melanocortin receptor 1 expressed in HEK293 cell mebranes incubated for 1 hr by automatic gamma counting method; type: cell-based; how it was run: as §2
[24] = biological target: Melanocortin receptor 5 (Mus musculus) (UniProt P41149); experiment: Inverse agonist activity at mouse melanocortin receptor 5 expressed in HEK293 cells assessed as inhibition of basal cAMP accumulation at 100 uM incubated for 2 hrs by cAMP Alpha-screen assay relative to control; type: functional, cell-based; how it was run: as §1
Melanocortin receptor 3 [25] = biological target: T2, Melanocortin receptor 3; experiment: Displacement of [125I]-NDP-MSH from mouse melanocortin receptor 3 expressed in HEK293 cell mebranes incubated for 1 hr by automatic gamma counting method; type: cell-based

| SMILES | Activity (Melanocortin receptor 4 [1]) | Ratio IC50 (Melanocortin receptor 4 [3]) | Ratio IC50 [6] | Ratio IC50 [7] | Activity [8] [%] | Ratio IC50 [9] | EC50 (Melanocortin receptor 5 [11]) [µM] | IC50 (Melanocortin receptor 5 [12]) [µM] | EC50 (Melanocortin receptor 4 [13]) [µM] | EC50 (Melanocortin receptor 3 [14]) [µM] | Activity [15] [%] | Ratio IC50 [16] | Ratio IC50 [17] | Ratio IC50 (Melanocortin receptor 4 [20]) | further results |
| --- | --- | --- | --- | --- | --- | --- | --- | --- | --- | --- | --- | --- | --- | --- | --- |
| C[C@@H]1NC(=O)[C@H](CN)NC(=O)[C@H](Cc2ccccc2)NC(=O)[C@H](Cc2ccccc2)NC(=O)[C@H](CS)NC(=O)[C@@H]2CCCN2C(=O)[C@H]2CCCN2C(=O)[C@H](Cc2ccccc2)NC1=O (cyclo(PCFF[Dap]AF[dP])) | inactive | 2100 | 6 | 15 | 42 | 5200 | > 100 | > 100 | – | – | – | – | – | – | Kb (Melanocortin receptor 4 [2]): > 10 µM; Kb (Melanocortin receptor 3 [4]): > 10 µM; Activity [5]: 29%; Kb (Melanocortin receptor 4 [10]): > 10 µM |
| C[C@@H]1NC(=O)[C@H](CN)NC(=O)[C@H](Cc2ccccc2)NC(=O)[C@H](Cc2ccccc2)NC(=O)[C@H](Cc2c[nH]cn2)NC(=O)[C@@H]2CCCN2C(=O)[C@H]2CCCN2C(=O)[C@H](Cc2ccccc2)NC1=O (cyclo(PHFF[Dap]AF[dP])) | inactive | 400 | 5 | 5 | – | 500 | > 100 | – | > 100 | > 100 | 56 | 7 | – | – | – |
| CC(C)[C@@H]1NC(=O)[C@H](CC(N)=O)NC(=O)[C@H](Cc2ccccc2)NC(=O)[C@H](Cc2ccccc2)NC(=O)[C@H](CCCNC(=N)N)NC(=O)[C@@H]2CCCN2C(=O)[C@H]2CCCN2C(=O)[C@H](Cc2ccccc2)NC1=O (cyclo(PRFFNVF[dP])) | Active | – | – | – | 16 | – | > 100 | – | – | > 100 | 23 | – | 2 | 3 | Ratio IC50 [18]: 3; Ratio IC50 [19]: 2; Ratio IC50 [21]: 2 |
| C[C@@H]1NC(=O)[C@H](CC(N)=O)NC(=O)[C@H](Cc2ccccc2)NC(=O)[C@H](Cc2ccc(O)cc2)NC(=O)[C@H](CCCNC(=N)N)NC(=O)[C@@H]2CCCN2C(=O)[C@H]2CCCN2C(=O)[C@H](Cc2ccccc2)NC1=O (cyclo(PRYFNAF[dP])) | Active | – | – | – | – | – | – | > 100 | > 100 | > 100 | – | – | 100 | 2000 | EC50 [22]: > 100 µM; IC50 [23]: > 100 µM; inhibition [24]: 35%; IC50 (Melanocortin receptor 3 [25]): > 100 µM |
| C[C@@H]1NC(=O)[C@H](CN)NC(=O)[C@H](Cc2ccccc2)NC(=O)[C@H](Cc2ccc(O)cc2)NC(=O)[C@H](CCCNC(=N)N)NC(=O)[C@@H]2CCCN2C(=O)[C@H]2CCCN2C(=O)[C@H](Cc2ccccc2)NC1=O (cyclo(RYF[Dap]AF[dP]P)) | Active | 100 | 4 | 9 | – | 70 | > 100 | – | > 100 | > 100 | 48 | 20 | – | – | – |
